Experimental data as given in the EternaBench riboswitch data.

System: MS2 coat protein
Assay: apparent Kd, MS2 coat protein; higher = weaker binding; RNA-MaP array; FMN 200 µM where present
In short: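 Stalled E. coli RNA polymerase transcribed the designs on Illumina sequencing-chip clusters. SNAP-549-labelled MS2 coat protein was titrated from 0.7 or 1.5 nM, doubling to 3 µM, without and then with constant ligand, in 100 mM Tris-HCl pH 7.5, 80 mM KCl, 4 mM MgCl2, BSA, DTT, yeast tRNA and Tween-20. Per-cluster binding curves were fitted to green signal normalised to red-channel RNA signal and control-cluster median Fmax. The apparent Kd is the median of the filtered fits.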

[1] = designed as: OFF switch for flavin mononucleotide, no ligand
[2] = ligand present: flavin mononucleotide, designed as: OFF switch for flavin mononucleotide
[3] = designed as: ON switch for flavin mononucleotide, no ligand
[4] = ligand present: flavin mononucleotide, designed as: ON switch for flavin mononucleotide

Sequence	apparent Kd [1] [nM]	apparent Kd [2] [nM]	apparent Kd [3] [nM]	apparent Kd [4] [nM]
UGCCAGUUAGGAUAUGACUCGACAGACAUGAGGAUCACCCAUGUCCGAGUGUGUGUUUUUUCAGAAGGGACGGCCC	25.1	30.4	–	–
AGCCACAGUUCAGGAUAUGCGGGCCGACUGGUAGCAGAAGGGAACAUGAGGAUCACCCAUGUAGGUCAUACGGGCUACGUCGAA	11.6	45.6	–	–
GGUGGUCUUGUGAGGAUAUGGUUGGAUGCAUAUGAUCAGAAGGCACAUGAGGAUCACCCAUGUGGAAUACCACU	37.3	234	–	–
GUGUAGCAAGGAUAUACAUGAGGAUCACCCAUGUGAAUAAGAUAGAAUAAGAUAAAGUGUAGAAGGUGCAGUGU	39	34.4	–	–
UUCAGCUCGUGAGGAUAUACAUGUGCUGGAAACAGCACUAUUAAGUUCACAUGAGGAUCACCCAUGUAGAAGGCACGAGCUGAG	14.9	19.3	–	–
AAUGCCAACGAAGGAUAUACAAACAUGAGGAUCACCCAUGUGUCUUUCGUGUAACUGGAAUUCGGGUAGAAGGUCGUUGACAUA	24.2	23.2	–	–
CUCGUGUAAGGAUAUGCGAGCCACGGAAAUAAAACGUGGAGGUAGAAGGUACAUGAGGAUCACCCAUGUAAAAC	25.4	85.3	–	–
UGGGCGAGCCCAGUACUCACACAUGAGGAUCACCCAUGUGACGAGGAUAUAGACAGCGAUGCGUACUAGAAGGCGUCACGGUAA	11	46.2	–	–
GGACGUCACAUGAACAUGAGGAUCACCCAUGUAAAUUCUCAUGAGGAUAUGGAUCCUAAUUGGAUCCAGAAGGCGUGGACGUCC	–	–	1030	415
GUCAGCUCGUGAGGAUAUACAACACUGCUUCCGCAGUGUAUUAAGAUCACAUGAGGAUCACCCAUGUAGAAGGCACGAGCUGAU	13.7	222	–	–
GCUGACGAUGUAGGAUAUCUCGACGAUAAGUCGAGAGAAGGACAUGAGGAUCACCCAUGUAACUCAACGUCAGCGAGGAAACUC	17.8	20.6	–	–
GCCAUCGCAUGAGGAUAUGCUCCGGUUUCCGGAGCAGAAGGUAUGUCAUAAGACAUGAGGAUCACCCAUGUAGUUAAGAUGGCA	–	–	252	30
CCUAAACAUGAGGAUCACCCAUGUGAGGAUAUGAUGCAGCAGUGGUCUACGCUGUGCAUCAGAAGGUACAUGGU	80.8	120	–	–
AAUUAUAUGUAGAAGGUACUAACAUAAGUGUUGUAAGGAUAUACCAAUUUAUUAGUUUUAAAGUUACAUGAGGAUCACCCAUGU	–	–	12.4	7.98
AAGAAACAUGAGGAUCACCCAUGUGAGGAUAUGCAAGAAAGAAAGAAAGAAAGAAGAAGCAGAAGGCACAAAGG	25.8	49.7	–	–
AUGGAUAUCACAGGAUAUGCUAUGGAUACCAUAGCAGAAGGGUGAUCCAUCCUAUGUGAGCACAUGAGGAUCACCCAUGUGUCC	–	–	123	23.1
GUGCACAUUCGAGGAUAUCGGAGAGGAGUCCUUCGAGAAGGCGAUUCGUGCUGUGUUAUUCUGGACAUGAGGAUCACCCAUGUG	–	–	50.8	27.8
UGUUGAUAGCAGAAGGACAUGAGGAUCACCCAUGUAAGGAUACAAAUAUAUGUAGGAUAUGCUAUUGACUAAGAGUGAGCGUUC	8.55	18.9	–	–
AGGUACCAUGUUAGGAUAUCACUGACUAACGUCGCUGAGAAGGAACAUGAGGAUCACCCAUGUGCCGGGCUCUU	20.9	50.8	–	–
AGUGUCAUCGAGAAGGCCUCAACAUGAGGAUCACCCAUGUUGUAAUAUGGGAGGAUAUCGAUGAUACAGCUACGUUUCGUAGCG	–	–	19.9	5.82
GCGAUGUUAGGAUAUACAUGAGGAUCACCCAUGUUCAGACUGAGCCUAGAGCGUCUAUGUAGAAGGGACUCGCA	27.2	43.1	–	–
UCAAGUAUGUAGGAUAUCGAUGUCUUCGGACAUCGAGAAGGACGUACAUGAGGAUCACCCAUGUAACUUGCAUG	60.5	37.4	–	–
GGACGUCACUCAAACAAUUAAACAUGAGGAUCACCCAUGUCACAGGAUAUGGAUCCUAAUUGGAUCCAGAAGGGUGAGACGUCC	–	–	251	222
UAAAACCUAGGAUAUACAUGAGGAUCACCCAUGUUCGAAGGAGCCCAAGUGACUUCUAGUAGAAGGAGGGCGAA	18.8	23	–	–
